# High-throughput results from PubChem.
# The sample as a whole holds a higher share of hits than the screen did.
# CHOP inh = inhibitors of CHOP induction in ER stress response; CHO-K1 CHOP-promoter luciferase, tunicamycin-induced, 15-18 h; inhibition, % at 10 µM; 220,000 compounds, 3.8% hits; AID 2732;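 active = compounds that reduced the stress-induced luciferase reporter signal by more than about 70% of percent inhibition, limit read from the data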;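 note: 0% = tunicamycin plus vehicle and 100% = wells without tunicamycin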
# XBP1 UPR activ = activators of adaptive arm of unfolded protein response (XBP1); CHO-XBP1 luciferase reporter, IRE1-XBP1 UPR activation, luminescence; percent of tunicamycin response, DMSO as zero; activation, % at 20 µM; 330,000 compounds, 0.33% hits;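 active = versus positive control, 20 µM dose yields 30% or more activation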;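 note: 100% = tunicamycin at 10 µg/mL and 0% = DMSO only wells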
#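 Test system: CHO-XBP1 luciferase reporter cells | Buffer or medium: Serum-containing F12 medium, 10% FBS | Schedule: 6 h compound exposure at 37 °C, 5% CO2 | Detection: Steady-Glo luciferase glow luminescence, 10 min after reagent addition | Read-out basis: Activation, % of tunicamycin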
# A1 inh = inhibitors of the anti-apoptotic protein A1, read as caspase activation. caspase activation, % (test concentration not listed). AID 2462. MEF A1-2A-BIM cells, Caspase-Glo 3/7 luminescence, 3 h; percent of clofoctol response, vehicle zero. 330,000 compounds, 0.066% hits;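 active = over half of replicate activation scores above 10%, or exactly half above 10 with the replicate mean above 10; inconclusive = replicate mean below 10 yet half the replicates above 10; inactive = over half of replicates below 10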
# CHOP UPR activ = apoptotic UPR (CHOP) activation | CHO-CHOP luciferase reporter, luminescence; percent of tunicamycin response over DMSO baseline | activation, % at 10 µM | 330,000 compounds, 0.34% hits | AID 449763;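 active = at 10 µM dose, activation of 40% or more, normalized to positive control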;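 note: 100% = tunicamycin at 10 µg/mL and 0% = DMSO alone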
#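 System: CHO CHOP reporter cells. Amount: 500 cells per well. Buffer or medium: F12 medium, 10% FBS. Compound dosing: one dose, 10 µM in 0.5% DMSO. Incubation: 6 h compound exposure at 37 °C after overnight seeding. Technique: Steady-Glo luciferase luminescence. Benchmarks: tunicamycin and DMSO controls.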
# * marks the source's active call; other numbers are inactive results; ? = inconclusive; nt = no result shown.
SMILES,CHOP inh,XBP1 UPR activ,A1 inh,CHOP UPR activ
N#C/C(=C(/O)COC(=O)CSc1ccc(Cl)cc1)c1nc2ccccc2[nH]1,82*,-3,0,-1
O=C(CCSc1ccccc1)NC(=O)COC(=O)C1CCCCC1,70*,-1,0,0
O=C(/C=C/c1ccccc1)N1CCC[C@H]1CO,8,0,3,4
Fc1cccc(Cl)c1CNc1ccc(N2CCCC2)cc1,-15,-3,0,6
O=C(CSc1nccc(=O)[nH]1)Nc1cc(C(F)(F)F)ccc1N1CCOCC1,nt,4,1,1
O=C(Nc1ccc(F)c(F)c1)c1cnc(-c2ccccc2)nc1-c1ccccc1,94*,7,1,0
Cc1ccccc1CCN(C(=O)Cn1nnc2ccccc21)C(C(=O)NCC1CCCO1)c1nc2ccccc2n1C (configuration not stated),82*,1,2,0
CCC(C)NC(=O)Cc1ccc(-c2ccccc2)cc1 (configuration not stated),21,1,0,-2
CCCOc1ccc(-c2nnn(CC(=O)c3c[nH]c4ccccc34)n2)cc1,85*,-1,0,1
Cc1cc(Nc2ccc3c(c2)OCCO3)c2cc(Cl)ccc2n1,15,-6,0,-6
Cc1noc(-c2ccc(Cl)cc2)c1C(=O)O/N=C(\N)c1ccc(C(C)(C)C)cc1,80*,-3,0,3
CCOc1ccc2nc(NC(=O)c3cccc(-c4cc5ccccc5oc4=O)c3)sc2c1,92*,nt,2,nt
Cc1ccc(OCC(=O)NNC(=O)CSc2ncnc3sc(C)c(C)c23)cc1,89*,2,0,-2
CCCN1C(=O)/C(=C/c2c(NCCCOCC)nc3c(C)cccn3c2=O)SC1=S,76*,nt,nt,nt
CCCCOc1ccccc1N,-15,2,0,1
CCCCCc1cc(=O)oc2c(C(CCN3CCCC(C)C3)c3ccc4c(c3)OCO4)c(OC)cc(OC)c12 (configuration not stated),77*,0,0,16
CCOC(=O)C1=C(c2ccccc2)Nc2ncnn2C1c1ccc(OC)c(OC)c1OC (configuration not stated),7,-3,0,1
COc1ccc(-c2[nH]ncc2CN(C)C(C)c2cccs2)c(F)c1 (configuration not stated),-6,-3,0,-1
CCCCNC(=O)CNC(=S)N(Cc1ccc(C)cc1)Cc1ccco1,28,-2,0,-2
COc1cc(CNC2CCCC2)cc(Cl)c1OCc1ccccc1F,79*,2,0,-1
CC(=O)Nc1ccc(S(=O)(=O)N2CCC(n3cnc4cc(F)ccc43)CC2)cc1,41,-1,0,-2
Cc1ccc(N2C(=O)CC(Nc3ccccc3)C2=O)cc1 (configuration not stated),1,2,1,-2
O=c1c[n+]([O-])c2ccccc2n1OCc1c(F)cccc1F,88*,-3,0,1
COc1ccc2c(c1)CCc1c(C(=O)Nc3ccc(OC)c(OC)c3)noc1-2,76*,4,-2,2
CCC(=O)Nc1cccc(-c2cnc3ccccc3n2)c1,4,7,-2,4
SMILES,CHOP inh,XBP1 UPR activ,A1 inh,CHOP UPR activ
COc1ccc(N2CCN(C(=O)COc3ccc(S(=O)(=O)N4CCOCC4)cc3C)CC2)cc1,nt,3,0,0
O=C(Nc1ccc(/C=C/c2nc3ccccc3o2)cc1)c1cccc(C(F)(F)F)c1,93*,12,0,3
Cc1cccc(NC(=O)c2cc3n(n2)C(C(F)(F)F)CC(c2ccc4c(c2)OCO4)N3)c1 (configuration not stated),71*,-3,1,2
CN(C)c1nc(N/N=C/c2c[nH]c3ccccc23)nc(N2CCOCC2)n1,-30,0,0,4
CCOC(=O)c1[nH]c2ccccc2c1NC(=O)Nc1ccc(OC)cc1,87*,-2,0,2
COc1ccccc1N1CCN(Cc2ccc(OC)c(OC)c2OC)CC1,10,-3,1,-1
COc1cc(NC(=O)c2cccnc2)ccc1-c1cc2ccccc2oc1=O,77*,-2,1,2
Cc1ccc(C(=O)N2CCN(c3ccc(C(F)(F)F)cn3)CC2)c(C)c1,60,-3,-1,1
O=C(Nc1ccc(/C=C/c2nc3ccccc3o2)cc1)c1c(F)cccc1F,23,-5,-2,5
Nc1nnc(CSCc2ccc(Cl)cc2Cl)s1,14,2,-1,-2
Cc1nc(SCC(=O)NCc2ccccc2)c2oc3ccccc3c2n1,72*,1,0,1
COc1ccccc1NC(=O)CN1C(=O)NC2(CCCCCCC2)C1=O,13,-2,1,2
CC(C)c1nc(N2CCN(C(=O)c3ccco3)CC2)c(C#N)c2c1COC(C)(C)C2,nt,-6,-1,1
Cc1ccc(NC(=O)Cn2c(-c3ccc(F)cc3)cnc2SCC(=O)Nc2c(C)cccc2C)cc1,81*,-3,0,-1
Cc1ccc(CNC(=O)CCc2c(C)[nH]c(=O)c(C#N)c2C)cc1,nt,-6,1,5
COc1ccc(N2CC(O)=C(c3nc(-c4ccc(Br)cc4)cs3)C2=N)cc1,10,58*,-1,15
Cc1cc(C)cc(-n2ccnc2SCC(=O)Nc2ccc3c(c2)OCCO3)c1,84*,-1,0,-2
CCCn1c(NC(=O)c2ccc(F)cc2)nc2ccccc21,7,3,1,2
COC(=O)c1ccc(NC(=S)N2CCN(Cc3ccccc3)CC2)cc1,24,3,1,-2
COC(=O)c1sccc1NC(=O)Nc1cccc(Cl)c1Cl,84*,3,0,0
O=C1N(Cc2cccc(Cl)c2)C[C@@H]2C[C@@H](c3c[nH]c4ccccc34)N3CCC[C@@]123,13,-2,-1,-1
O=C(CN1C(=O)/C(=C/c2ccccc2F)Oc2ccccc21)N1CCN(c2ccccn2)CC1,86*,3,1,4
Cc1ccc(C)c(NS(=O)(=O)c2ccc3c(c2)NC(=O)CO3)c1,nt,-4,nt,0
CC(=O)Nc1ccccc1C,nt,-3,0,1
CCN(CC(=O)Nc1c(F)cccc1F)C(=O)/C=C/c1ccc(C)cc1,nt,0,12*,3
COc1ccc(N=Cc2cc3c(cc2O)OC(N)=C(C#N)C3c2ccccc2)cc1 (configuration not stated),80*,-1,1,3
Cn1nc(C(C)(C)C)cc1C(=O)NCc1ccc(N2CCCC2=O)cc1,83*,-2,0,6
C#CC(N)CCC(=O)O (configuration not stated),-11,nt,nt,nt
